The values that follow come from PubChem BioAssay.

A short description of test [1]: nonspecific flux increase, KCNQ1-free cells – parental CHO cells, counter-screen for KCNQ1 potentiator project (AID 493006;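 active means duplicate-averaged activation above buffer control mean plus 5 SD of those controls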). Particulars: parental CHO-K1 cells, FluxOR thallium flux, at 10 µM; active compounds read high. In short, it runs like this:
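Assay system: Untransfected host CHO-K1 cells with FluxOR thallium dye | Probe or stimulus: Potassium/thallium depolarization pulse | Schedule: Overnight 37 °C plating, 90 min RT dye, 20 min compound | Detection: Kinetic thallium-flux fluorescence | Read-out: Max-minus-min fluorescence over baseline, percent of buffer-to-R-L3 span | Benchmarks: Low control buffer, high control R-L3 activator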

For test [2], the target named is Potassium voltage-gated channel subfamily KQT member 1 (Homo sapiens) (UniProt P51787). Briefly: enhancement of KCNQ1 channel thallium flux – FluxOR thallium flux, CHO cells, duplicates, confirmation (AID 493007;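 active means potentiation averaged over duplicate wells exceeding buffer-only control mean by more than 3 SD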;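 on outcome: cells depolarized by a potassium plus thallium sulfate stimulus after compound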). Particulars: KCNQ1 cell line, FluxOR thallium flux fluorescence, at 10 µM; active compounds read high, % of reference activator effect, buffer zero. The method in brief: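 Material: KCNQ1-expressing CHO cell line; Incubation: FluxOR dye loading 90 min, compound exposure 20 min, room temperature; Detection: FluxOR Tl+ flux fluorescence, 10 s baseline plus 110 s recording; Read-out: percent activation between buffer and R-L3 responses; Control set: buffer-only wells as 0% and R-L3 activator as 100%; Replication: duplicate wells per compound.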

Test [3] has as its target Potassium voltage-gated channel subfamily KQT member 2 (Rattus norvegicus) (UniProt O88943). Briefly: KCNQ2 thallium flux enhancement – KCNQ2-CHO-K1 cells, selectivity assay for KCNQ1 potentiator project (AID 493009).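 Further: assay conditions were tuned for KCNQ1 rather than KCNQ2 modulators; signal is max minus min fluorescence divided by baseline after thallium stimulus.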 Particulars: FluxOR thallium flux fluorescence, at 10 µM; active compounds read high, scaled: buffer 0, activator control 100.
Test [4] addresses Potassium voltage-gated channel subfamily KQT member 1 (Homo sapiens) (UniProt P51787). Briefly: KCNQ1 activators by electrophysiology – IonWorks patch clamp, KCNQ1-CHO cells, orthogonal assay for KCNQ1 potentiator project, confirmation (AID 493184;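 active means current rise at least 3 SD above the untreated control mean in each of two repeat wells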;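 on current potentiation: percent change of the same well's current before compound addition so 0% = no change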). Particulars: automated patch clamp current, at 10 µM; active compounds read high. The method in brief: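 assay system = KCNQ1-expressing CHO cells | medium = external bath solution at pH 7.4 | probe or stimulus = 2,000 ms depolarization, -90 to +40 mV | compound dosing = 10 µM final, single point | measured by = automated voltage clamp, amphotericin B perforated patch | measure = percent current increase versus pre-compound level | replication = duplicates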

The structures appear in SMILES notation. Calls of active or inactive are those of the source.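 How the source made its calls, unless noted: active means mean duplicate potentiation above the buffer control mean plus 5 SD of buffer wells; inactive means the rest.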

Chain of Potassium voltage-gated channel subfamily KQT member 1 (Homo sapiens) (P51787 whole entry, looked up): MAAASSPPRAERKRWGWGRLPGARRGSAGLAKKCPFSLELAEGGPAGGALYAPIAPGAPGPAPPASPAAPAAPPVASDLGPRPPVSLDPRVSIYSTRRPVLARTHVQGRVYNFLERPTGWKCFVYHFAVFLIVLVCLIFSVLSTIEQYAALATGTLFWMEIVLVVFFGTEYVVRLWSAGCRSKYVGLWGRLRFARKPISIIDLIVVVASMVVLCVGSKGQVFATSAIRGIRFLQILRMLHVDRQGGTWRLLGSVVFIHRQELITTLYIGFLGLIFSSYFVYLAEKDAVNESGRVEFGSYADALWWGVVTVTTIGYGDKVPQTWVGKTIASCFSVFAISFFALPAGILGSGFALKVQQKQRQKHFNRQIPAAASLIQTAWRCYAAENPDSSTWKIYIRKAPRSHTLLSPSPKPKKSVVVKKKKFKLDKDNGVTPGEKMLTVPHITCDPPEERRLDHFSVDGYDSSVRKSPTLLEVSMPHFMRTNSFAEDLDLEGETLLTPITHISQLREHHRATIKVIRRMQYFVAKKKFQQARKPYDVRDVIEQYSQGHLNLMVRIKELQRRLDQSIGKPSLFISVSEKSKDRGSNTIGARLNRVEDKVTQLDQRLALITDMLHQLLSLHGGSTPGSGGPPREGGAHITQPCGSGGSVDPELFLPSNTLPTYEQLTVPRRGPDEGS
Chain of Potassium voltage-gated channel subfamily KQT member 2 (Rattus norvegicus) (O88943 whole entry, looked up): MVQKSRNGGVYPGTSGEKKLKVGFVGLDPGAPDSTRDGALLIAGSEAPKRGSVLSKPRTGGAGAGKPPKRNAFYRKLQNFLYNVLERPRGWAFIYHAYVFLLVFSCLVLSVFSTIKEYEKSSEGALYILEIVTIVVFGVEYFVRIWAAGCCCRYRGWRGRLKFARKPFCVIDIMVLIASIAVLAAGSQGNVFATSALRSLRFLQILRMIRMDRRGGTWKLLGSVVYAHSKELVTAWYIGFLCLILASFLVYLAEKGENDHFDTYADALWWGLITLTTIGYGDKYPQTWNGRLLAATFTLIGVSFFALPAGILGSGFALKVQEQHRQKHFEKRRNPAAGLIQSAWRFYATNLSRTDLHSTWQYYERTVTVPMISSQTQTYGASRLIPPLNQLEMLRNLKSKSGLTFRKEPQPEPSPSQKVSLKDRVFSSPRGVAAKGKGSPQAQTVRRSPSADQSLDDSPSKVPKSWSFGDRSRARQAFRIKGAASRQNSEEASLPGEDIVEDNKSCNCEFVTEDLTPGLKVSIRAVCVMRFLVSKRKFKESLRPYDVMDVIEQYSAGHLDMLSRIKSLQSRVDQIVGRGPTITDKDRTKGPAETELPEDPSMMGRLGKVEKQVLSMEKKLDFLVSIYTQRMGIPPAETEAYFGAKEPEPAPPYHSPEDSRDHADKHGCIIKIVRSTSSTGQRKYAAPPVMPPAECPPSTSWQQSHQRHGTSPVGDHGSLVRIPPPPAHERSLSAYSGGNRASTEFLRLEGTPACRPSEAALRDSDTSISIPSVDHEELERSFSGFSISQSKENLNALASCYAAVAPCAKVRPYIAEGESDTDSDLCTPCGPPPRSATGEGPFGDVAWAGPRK

Take `O=c1c2cc(Br)ccc2nc(-c2ccccc2)n1O`: the activation in test [1] was 366% (active). Also, the potentiation in test [2] is 63.5% (active); in test [3] it was 314% (active). The outcome in test [4] was inactive.
For `O=C(O)CCC(=O)Nc1ccc(-c2nc3ccc(C(=O)c4ccccc4)cc3[nH]2)cc1`, the outcome in test [1], in test [2], in test [3] and in test [4] was inactive.
In the case of `Cc1ccc(/C=C/C(=O)c2ccccc(=O)c2O)cc1C`, in test [1], the activation is 174% (active). For the same molecule, the potentiation in test [2] was 56.5% (active); in test [3] it was 276% (active). Also, the result in test [4] was inactive.
For `COC(=O)c1ccc(COC(=O)c2ccccn2)cc1`, the result in test [1] and in test [4] was inactive. Also, the potentiation is 65% (active) in test [2] and 157% (active) in test [3].
As to `Cc1ccc(N=Nc2ccc(O)c3ncccc23)cc1C`, in test [1], the activation is 154% (active). The figures for the potentiation in test [2] and in test [3] were 24.5% (active) and 190% (active), respectively. Moreover, in test [4], the outcome was inactive.
On to `Cc1cc(/C=N\NC(=O)CC(=O)NC2CCCCC2)c(C)n1-c1cccc(Cl)c1Cl`, for which the result in test [1], in test [2] and in test [4] was inactive. In test [3], the potentiation was 153% (active).
As to `C=CCN1C(=O)C(CC(=O)NCC)SC1=Nc1ccc(S(N)(=O)=O)cc1` (stereo not given), the result in test [1], in test [2], in test [3] and in test [4] was inactive.
Consider `CC1CCN(C(=S)NC(=O)c2ccccc2)CC1`, for which the outcome in test [1], in test [2] and in test [4] was inactive. In addition, the potentiation in test [3] was 150% (active).
For `CCOC(=O)C1CCN(C(=O)c2c(C)oc3c2C(=O)c2ccccc2C3=O)CC1`, the result in test [1], in test [2], in test [3] and in test [4] was inactive.
Turning to `Cc1ccc(S(=O)(=O)NCC(c2ccc3c(c2)OCO3)N2CCOCC2)cc1` (stereo not given), the outcome in test [1], in test [2], in test [3] and in test [4] was inactive.
Take `CCOc1ccc(NC(=O)C2CCN(S(=O)(=O)c3cccnc3)CC2)cc1`: the outcome in test [1], in test [2], in test [3] and in test [4] was inactive.
In the case of `Cc1noc(C)c1S(=O)(=O)Nc1ccc(C#N)cc1`, the result in test [1], in test [2], in test [3] and in test [4] was inactive.
`Cc1nc(SCC(=O)NCC2CCCO2)c2c3c(sc2n1)CCCC3` (stereo not given): the activation in test [1] was 158% (active). In addition, the figures for the potentiation in test [2] and in test [3] were 55% (active) and 197% (active), respectively. Besides, the outcome in test [4] was inactive.
Consider `CC1(C)N=C(N)NC(Nc2cccc(Br)c2)=N1`, for which the result in test [1], in test [2], in test [3] and in test [4] was inactive.
For the molecule `O=C(/C=C/c1ccco1)NC(=S)Nc1ccccc1O`, the outcome in test [1], in test [2], in test [3] and in test [4] was inactive.
For the molecule `CCC(CC)c1nnc(NC(=O)c2cc(C(=O)OC)cc([N+](=O)[O-])c2)s1`, in test [1], the activation is 366% (active). Also, the potentiation in test [2] was 179% (active); in test [3] it was 419% (active). Besides, in test [4], the result was inactive.
With `CCn1nc(C)c(CNC(=O)C2CCC(=O)N(Cc3cccc(F)c3)C2)c1C` (stereo not given), the result in test [1], in test [2], in test [3] and in test [4] was inactive.
Consider `Cc1cc(O)ccc1N=Cc1c(C(F)(F)F)[nH][nH]c1=O`, for which the result in test [1], in test [2], in test [3] and in test [4] was inactive.
`O=C(NN1C(=O)C2C(c3ccccc3)C=CC(c3ccccc3)C2C1=O)c1ccncc1` (stereo not given): in test [1], the activation was 176% (active). The potentiation was 18% (active) in test [2] and 152% (active) in test [3]. Also, in test [4], the result was inactive.
Regarding `COc1ccc(-c2sc(C(=O)c3ccc(Cl)cc3Cl)cc2CC(=O)O)cc1`, the outcome in test [1], in test [2] and in test [3] was inactive. For the same molecule, the current potentiation in test [4] was 33.9% (active).
As to `CC(Oc1ccccc1F)C(=O)/C=C/N(C)C` (stereo not given), the result in test [1], in test [2], in test [3] and in test [4] was inactive.
Regarding `Cc1cc(NC(=O)CCC(=O)N(C2CC2)C(C(=O)NC(C)(C)C)c2ccccc2Cl)no1` (stereo not given), the outcome in test [1], in test [3] and in test [4] was inactive. Besides, in test [2], the potentiation is 25.5% (active).
As for `COc1ccc(CCC(=O)NCCOc2ccc(C)cc2)cc1`, the result in test [1], in test [2], in test [3] and in test [4] was inactive.
Turning to `CCC(NC(=O)CCc1nnc(-c2cc(C)on2)o1)C12CC3CC(CC(C3)C1)C2` (stereo not given), the outcome in test [1], in test [2], in test [3] and in test [4] was inactive.
Consider `CC(Sc1n[nH]c(N)n1)C(=O)NC1CCCCC1C` (stereo not given), for which the activation in test [1] is 152% (active). Moreover, the potentiation in test [2] was 37% (active); in test [3], 172% (active). In addition, the result in test [4] was inactive.
`COC(=O)c1sccc1NC(=S)NCc1ccc(Cl)cc1`: the activation in test [1] is 144% (active). Also, the potentiation in test [2] is 62.5% (active). Further, the result in test [3] and in test [4] was inactive.
As to `Cc1[nH]n(-c2ccc(F)cc2)c(=O)c1/C=N/c1sc2c(c1C#N)CCCC2`, the activation in test [1] is 276% (active). Besides, the potentiation in test [2] was 85.5% (active); in test [3], 246% (active). Besides, the outcome in test [4] was inactive.
With `COc1ccc(CCN(C)C(=O)CSc2nnc(-c3ccco3)o2)cc1OC`, the outcome in test [1], in test [2], in test [3] and in test [4] was inactive.
Turning to `S=c1nc2ccccc2c2nc(-c3ccccc3)[nH]n12`, the outcome in test [1], in test [2], in test [3] and in test [4] was inactive.
As for `CNC(=S)Nc1sc2c(c1C(=O)OC)CCC2`, the activation in test [1] was 252% (active). Moreover, the potentiation is 89.5% (active) in test [2] and 287% (active) in test [3]. Moreover, the outcome in test [4] was inactive.
